According to ChEMBL document CHEMBL1143124, “Synthesis and structure-activity relationships of 16-ene-22-thia-1alpha,25-dihydroxy-26,27-dimethyl-19-norvitamin D3 analogs having side chains of different sizes” (Bioorg Med Chem, 2008):

Experiments:
[1] = target: Vitamin D3 receptor (Homo sapiens) (UniProt P11473); test: Activity at human VDR assessed as transcriptional activation in COS cells after 24 hrs by luciferase reporter gene assay relative to 1-alpha,25-(OH)2D3
Osteoclast = test: Increase in osteoclast formation in mouse primary osteoclast cocultured cells; assay type: functional, cell-based
Procedure, shortened: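 Tibial marrow cells (1.5×10^5/well) from 5–8-wk male ddY mice were cocultured with primary calvarial cells (3×10^3/well) from newborn ddY mice. Culture was 7 days in α-MEM with 10% FBS and compound at 10^-8 to 10^-12 M, with medium renewed on day 3. Cells were formaldehyde-fixed and TRAP-stained, and TRAP-positive cells with ≥3 nuclei counted microscopically as osteoclasts.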

[2] = target: T1, Vitamin D3 receptor (Rattus norvegicus) (UniProt P13053); test: Displacement of [3H]1-alpha,25-(OH)2D3 from rat recombinant VDR ligand-binding domain relative to 1-alpha,25-(OH)2D3
T1 sequence (whole entry): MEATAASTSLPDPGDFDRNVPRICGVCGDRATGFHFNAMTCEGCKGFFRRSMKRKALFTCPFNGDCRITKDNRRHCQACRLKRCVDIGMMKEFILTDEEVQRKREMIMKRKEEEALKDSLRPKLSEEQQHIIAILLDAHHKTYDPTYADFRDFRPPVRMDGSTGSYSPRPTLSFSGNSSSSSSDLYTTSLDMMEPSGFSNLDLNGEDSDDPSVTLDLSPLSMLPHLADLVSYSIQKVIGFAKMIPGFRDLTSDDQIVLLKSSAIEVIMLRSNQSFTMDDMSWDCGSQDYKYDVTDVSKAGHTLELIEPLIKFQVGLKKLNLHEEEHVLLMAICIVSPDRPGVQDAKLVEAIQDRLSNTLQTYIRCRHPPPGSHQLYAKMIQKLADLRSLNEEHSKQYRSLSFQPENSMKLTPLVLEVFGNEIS
Procedure, shortened: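 His-tagged rat VDR LBD (aa 115–423) was expressed in E. coli and the sonicated lysate diluted ~1000-fold in 50 mM Tris pH 7.5 (100 mM KCl, 5 mM DTT, 0.5% CHAPS, 100 µg/ml BSA). It was incubated with [3H]-1α,25-(OH)2D3 (~5000 dpm) at 4 °C for 18 h. Free ligand was removed with dextran-coated charcoal (30 min, 4 °C) and centrifugation, and the supernatant counted. At least two runs, in duplicate.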

Compound	Activity [1]	Activity [2]	Activity (Osteoclast)
CCC(O)(CC)CCCS[C@H](C)C1=CCC2/C(=C/C=C3C[C@@H](O)C[C@H](O)C3)CCC[C@]12C (stereo not given in full)	20%	8%	Dose-dependent effect
CCC(O)(CC)CCS[C@H](C)C1=CCC2/C(=C/C=C3C[C@@H](O)C[C@H](O)C3)CCC[C@]12C (stereo not given in full)	27%	4%	Dose-dependent effect
CCC(O)(CC)CS[C@@H](C)C1=CCC2/C(=C/C=C3C[C@@H](O)C[C@H](O)C3)CCC[C@]12C (stereo not given in full)	104%	60%	Dose-dependent effect
CCC(O)(CC)CS[C@H](C)C1=CCC2/C(=C/C=C3C[C@@H](O)C[C@H](O)C3)CCC[C@]12C (stereo not given in full)	9%	6%	Dose-dependent effect
CCC(O)(CC)CCS[C@@H](C)C1=CCC2/C(=C/C=C3C[C@@H](O)C[C@H](O)C3)CCC[C@]12C (stereo not given in full)	2000%	100%	Dose-dependent effect

Second part, led by results:

Activity [1]	Activity [2]	Compound	Activity (Osteoclast)
1%	–	CCC(O)(CC)CCCCS[C@@H](C)C1=CCC2/C(=C/C=C3C[C@@H](O)C[C@H](O)C3)CCC[C@]12C (stereo not given in full)	–
2000%	100%	CCC(O)(CC)CCCS[C@@H](C)C1=CCC2/C(=C/C=C3C[C@@H](O)C[C@H](O)C3)CCC[C@]12C (stereo not given in full)	Dose-dependent effect
2%	–	CCC(O)(CC)CCCCCS[C@@H](C)C1=CCC2/C(=C/C=C3C[C@@H](O)C[C@H](O)C3)CCC[C@]12C (stereo not given in full)	–
